Measurements as given in article PMC7224360 (Peptide science (Hoboken, N.J.), 2018).
Entries after “also recorded” stand apart in the source; their conditions may differ.

Assays:
[1] = system: adenylyl cyclase (AC6) in N18TG2 cells; assay: Inhibition of forskolin-stimulated cAMP accumulation in N18TG2 cells; assay type: cell-based; conditions: for Inhibition of cAMP accumulation at 100 µM versus IL4 or IL4pSer402: forskolin 1 µM, peptide 100 µM, n=3
NMR secondary structure = assay type: physicochemical; conditions: average of representative NMR conformers, SDS micelles
In short: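 Test peptides at 5 mM in 90% H2O/10% D2O, pH 4.5, with perdeuterated SDS (300 mM) added to give a peptide:detergent ratio of 1:60. 1D spectra were recorded at 300–320 K. DQF-COSY, TOCSY and NOESY spectra were acquired, with 340 ms NOESY used for restraints (1.8–2.7, 1.8–3.5 or 1.8–5 Å). CYANA generated 50 structures and the 20 with lowest target function were kept. Structures were energy-minimised and refined with 3JHNHα-derived dihedrals. Secondary shifts are relative to random-coil values.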

[2] = Circular dichroism spectropolarimetry in membrane-mimetic solvents; assay type: physicochemical; conditions: 75 μM peptide; for CD conformation in phosphate buffer: Na2HPO4/KH2PO4 buffer, pH 7.0; for CD conformation in SDS: SDS in phosphate buffer; for CD conformation in methanol: methanol (up to 50%); for CD isodichroic point: SDS titration
Gαi3 (N18TG2 membranes) = assay: [35S]GTPγS binding, antibody-capture SPA, Gαi3, N18TG2 membranes; assay type: biochemical; conditions: for [35S]GTPγS binding to Gαi3 compared with IL4: N18TG2 membranes (5 µg protein), peptides up to 100 µM, IL4 100 µM, n=3-5
In short: (§1)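 N18TG2 neuroblastoma membranes (5 µg protein) were incubated with [35S]GTPγS plus WIN55212–2 (1 µM), unphosphorylated IL4 peptide (100 µM) or phosphopeptides (20–100 µM). Captured by SPA with anti-Gαo (n=3–4) or anti-Gαi3 (n=3–5) antibody. Specific binding (CPM) = total minus non-specific. Normalised to mean WIN55212–2 stimulation as 100%. Mean ± SEM; one-way ANOVA with Dunnett's post hoc test.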

Gαo (N18TG2 membranes) = assay: [35S]GTPγS binding, antibody-capture SPA, Gαo, N18TG2 membranes; assay type: biochemical
In short: as §1

[3] = cited from earlier work
[4] = system: cAMP (Gi/o pathway); Chinese hamster ovary cells without CB1R; conditions: cited from earlier work
Gi/o = conditions: cited from earlier work
[5] = at reported concentrations, ANOVA, Dunnett's

## CCCCCCC(C)(C)c1ccc([C@@H]2C[C@H](O)CC[C@H]2CCCO)c(O)c1 [CP55940, reference compound]
[1]; N18TG2 cells, CP55940 versus CP55940 plus SR141716, **P<0.005
  Effect of SR141716 on inhibition of cAMP accumulation by CP55940: Significant difference was found between CP55940 and CP55940 plus SR141716
[1]; forskolin 1 µM or secretin 30 nM, *P<0.05, **P<0.005, n=3–7
  CP55940-inhibited cAMP with versus without bradykinin, significance: significant difference was found comparing the effect of CP55940 with and without BK

## RSKDLRHAFRSMFPpSSE [IL4pSer415]
NMR secondary structure
  Distance between Cα carbons of Arg401 and Glu417: 21.52 Å
[2]
  CD conformation in 90% TFE: a slight shift toward helicity was initiated
  CD conformation in phosphate buffer: random coil
  CD conformation in SDS: induction of α-helix in SDS
  CD conformation in TFE: random coil
  CD conformation in methanol: random coil
Gαi3 (N18TG2 membranes)
  [35S]GTPγS binding to Gαi3 compared with IL4: more efficacious than IL4; also recorded: higher efficacy than IL4
[1]; N18TG2 cells
  Inhibition of cAMP accumulation at 100 µM versus IL4 or IL4pSer402: inhibited cAMP accumulation to a greater extent than IL4 or IL4pSer402; also recorded: more efficaciously than IL4 and IL4pSer402

## RSKDLRHAFRpSMFPSSE [IL4pSer411]
NMR secondary structure
  Distance between Cα carbons of Arg401 and Glu417: 23.68 Å
[2]
  CD conformation in phosphate buffer: random coil structure
  CD conformation in SDS: characteristics of α-helical structure
  CD isodichroic point: 203 nm
  CD conformation in TFE: random coil structure
  CD conformation in methanol: random coil structure
[2]; phosphate buffer pH 7.0
  CD negative minimum wavelength in phosphate buffer: 198 nm
Gαo (N18TG2 membranes); ANOVA, Dunnett's, ***P<0.0001
  Significance of Gαo stimulation versus WIN55212–2 and IL4: significantly different compared to WIN55212–2 and IL4
Gαo (N18TG2 membranes); N18TG2 membranes, WIN55212–2 1 µM, IL4 100 µM
  [35S]GTPγS binding to Gαo, fold greater than WIN55212–2 or IL4: 3 fold
Gαi3 (N18TG2 membranes); ANOVA, Dunnett's, *P<0.05
  Significance of Gi3 stimulation versus WIN55212–2 (not versus IL4): significantly different compared to WIN55212–2 but not IL4
Gαi3 (N18TG2 membranes)
  [35S]GTPγS binding to Gαi3 compared with IL4: more efficacious than IL4
[1]; N18TG2 cells
  Inhibition of cAMP accumulation at 100 µM versus IL4 or IL4pSer402: inhibited cAMP accumulation to a greater extent than IL4 or IL4pSer402; also recorded: more efficaciously than IL4 and IL4pSer402

## RpSKDLRHAFRSMFPSSE [IL4pSer402]
NMR secondary structure
  Distance between Cα carbons of Arg401 and Glu417: 23.61 Å
[2]
  CD conformation in 90% TFE: α-Helical conformation
  CD conformation in SDS: α-Helical conformation
  CD isodichroic point: 203 nm
[2]; CD
  Lowest TFE concentration inducing helical conformation: 40 % TFE
  Methanol concentration at which helical conformation is induced: 50 % methanol
Gαi3 (N18TG2 membranes)
  [35S]GTPγS binding to Gαi3 compared with IL4: not different between IL4 and IL4pSer402

## Cc1c(C(=O)c2cccc3ccccc23)c2cccc3c2n1[C@H](CN1CCOCC1)CO3 [WIN55212–2, reference compound]
Gαo (N18TG2 membranes); WIN55212–2 1 µM, N18TG2 membranes, anti-Gαo SPA, mean ± SEM
  % over stimulation by WIN55212–2, Go: 19±2.8%
Gαo (N18TG2 membranes); [5]
  Significance of Gαo stimulation versus basal: significantly different from basal
Gαi3 (N18TG2 membranes); ANOVA, Dunnett's, **P<0.005
  Significance of Gi3 stimulation by WIN55212–2 versus IL4: significantly different compared to IL4 in Gi3
Gαi3 (N18TG2 membranes); WIN55212–2 1 µM, N18TG2 membranes, anti-Gαi3 SPA, mean ± SEM
  % over stimulation by WIN55212–2, Gi3: 62.7 ±6.6%
Gαi3 (N18TG2 membranes); [5]
  Significance of Gαi3 stimulation versus basal: significantly different from basal

## CN(C)CCCn1cc(C2=C(c3c[nH]c4ccccc34)C(=O)NC2=O)c2ccccc21 [bisindolylmaleimide 1, reference compound]
[1]; N18TG2 cells, bisindolylmaleimide I 100 nM, bradykinin 100 nM, Fig. 7C
  Effect of PKC inhibitor on bradykinin augmentation of CP55940 response: reversed by the PKC inhibitor

## RSKDLRHAFRSMFPSSE [IL4]
NMR secondary structure
  Distance between Cα carbons of Arg401 and Glu417: 26 Å
[3]; SDS micelles, CD and NMR
  Conformation of unphosphorylated IL4 in SDS micelles: induced significant helical structure
[3]; aqueous
  CD conformation of unphosphorylated IL4 in aqueous environment: random coil conformation
[4]; CB1R-independent
  Reduction of cAMP levels: able to reduce cAMP levels in a CB1R-independent manner
[4]; Chinese hamster ovary cells without CB1R
  Functional activity in absence of CB1R expression: still functional
Gi/o
  Autonomous G protein activation: can activate G proteins autonomously as a pepducin
